From ChEMBL document CHEMBL1151957, “Design and synthesis of novel C14-hydroxyl substituted triptolide derivatives as potential selective antitumor agents” (J Med Chem, 2009) come the findings set out here.

A value given as a limit tells only on which side of the number the result lay.

Holding throughout (format): functional, cell-based
The test system of one experiment is SK-OV-3. Kind of experiment: Cytotoxicity against human SKOV3 cells by SRB assay. An outline of the steps: (§1)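 Cells grown in RPMI 1640 with 10% heat-inactivated FBS, 2 mmol/L glutamine, 10 mmol/L HEPES pH 7.4, 5% CO2, 37 °C; MCF-7/ADR also given 1 mmol/L pyruvate and 0.01 mg/mL insulin. Treated in triplicate with graded concentrations for 72 h at 37 °C, read by SRB. IC50 (50% growth inhibition vs control) by logit method; three independent experiments.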

The test system of another experiment is MDA-MB-468. Nature of the experiment: Cytotoxicity against human MDA-MB-468 cells by SRB assay. The method in brief:
as §1
(In general: Sulforhodamine B stains cellular protein and so reports cell mass.)

The test system of the next experiment is PC-3. Kind of experiment: Cytotoxicity against human PC3 cells by SRB assay. The method in brief: as §1

As to `CC(C)[C@]12O[C@H]1[C@@H]1O[C@]13[C@]1(O[C@H]1C=C1C4=C(CC[C@@]13C)C(=O)OC4)[C@]21CO1`, the figures for the IC50 with SK-OV-3, with MDA-MB-468 and with PC-3 were 570 nM, 1140 nM and 1800 nM, respectively.
Regarding `CC(C)[C@]12O[C@H]1[C@@H]1O[C@]13[C@]1(O[C@H]1C[C@H]1C4=C(CC[C@@]13C)C(=O)OC4)[C@]2(O)CO`, the IC50 in the experiment on SK-OV-3, in the experiment with MDA-MB-468 and in the experiment with PC-3 was > 100000 nM in each case.
`CC(C)[C@]12O[C@H]1[C@@H]1O[C@]13[C@]1(O[C@H]1C[C@H]1C4=C(CC[C@@]13C)C(=O)OC4)[C@@]21CO1`: the figures for the IC50 in the experiment on SK-OV-3, with MDA-MB-468 and in the experiment with PC-3 were 1560 nM, 1920 nM and 2700 nM, respectively.
On the same counts, the results for `CC(C)[C@]12O[C@H]1[C@@H]1O[C@]13[C@]1(O[C@H]1C[C@H]1C4=C(CC[C@@]13C)C(=O)OC4)[C@]21COS(=O)(=O)O1` are > 100000 nM, > 100000 nM and 13900 nM.
With `CC(C)[C@]12O[C@H]1[C@@H]1O[C@@]13[C@@]1(C)CCC4=C(COC4=O)[C@]1(O)C[C@@H]1O[C@@]13[C@]21CO1`, the IC50 with SK-OV-3 was 1860 nM; in the experiment with MDA-MB-468 it was 2370 nM; in the experiment on PC-3, 7340 nM.

The IC50 is the midpoint of a concentration-inhibition curve. A lower IC50 goes with greater potency.
